Measured values as given in ChEMBL document CHEMBL1255494, “In vivo comparison of the pharmacodynamic targets for echinocandin drugs against Candida species” (Antimicrob Agents Chemother, 2010).
≈ marks a conversion by molar mass, not a printed value.

Assays:
[1] = AUC (0 to 24 hrs) in Candida albicans infected neutropenic ICR Swiss mouse at 20 mg/kg, ip; type: ADME, organism-based; parameters: time < 24 hr, dose 20 mg/kg, route intraperitoneal; conditions: plasma
In short: (§1)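 Neutropenic female ICR Swiss mice (cyclophosphamide sc at 150 mg/kg on day −4, 100 mg/kg on day −1 and day +2) infected iv via tail vein with Candida; single ip doses of 5, 20 or 80 mg/kg. Serum drawn from 3 mice per time point at eight time points and assayed by microbiologic assay (C. albicans K1) or […]. Noncompartmental analysis; AUC by trapezoidal rule.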

Candida albicans [2] = experiment: Antifungal activity against Candida albicans 570 after 24 hrs; type: functional; conditions: Candida albicans, 570, 24 h
In short: (§2)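 MICs by CLSI M27-A3 broth dilution in RPMI 1640, inoculum 0.5 × 10³ to 2.5 × 10³ cells/ml, 35°C. Read visually at 24 h as the lowest concentration giving ≥50% growth reduction versus control. Run on three occasions in duplicate and reported as the mean. C. krusei ATCC 6258 and C. parapsilosis ATCC 22019 served as QC strains.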

Candida parapsilosis [3] = experiment: Antifungal activity against Candida parapsilosis 20511.092 after 24 hrs; type: functional; conditions: Lodderomyces parapsilosis, 20511.092, 24 h; in short: as §2
Nakaseomyces glabratus [4] = experiment: Antifungal activity against Candida glabrata 32930 after 24 hrs; type: functional; conditions: Nakaseomyces glabratus, 32930, 24 h
In short: (§3)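 Broth microdilution per CLSI M27-A3 in RPMI 1640; inoculum 0.5 × 10³ to 2.5 × 10³ cells/ml, 35°C. […] Three separate occasions in duplicate, mean reported; C. krusei ATCC 6258 and C. parapsilosis ATCC 22019 as daily QC.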

[5] = Cmax in Candida albicans infected neutropenic ICR Swiss mouse at 5 mg/kg, ip; type: ADME, organism-based; parameters: dose 5 mg/kg, route intraperitoneal; conditions: ICR Swiss, in vivo; in short: as §1
Candida parapsilosis [6] = experiment: Antifungal activity against Candida parapsilosis 20553.009 after 24 hrs; type: functional; conditions: Lodderomyces parapsilosis, 20553.009, 24 h; in short: as §2
Nakaseomyces glabratus [7] = experiment: Antifungal activity against Candida glabrata 5592 after 24 hrs; type: functional; conditions: Nakaseomyces glabratus, 5592, 24 h; in short: as §3
Nakaseomyces glabratus [8] = experiment: Antifungal activity against Candida glabrata 5376 after 24 hrs; type: functional; conditions: Nakaseomyces glabratus, 5376, 24 h; in short: as §3
Candida parapsilosis [9] = experiment: Antifungal activity against Candida parapsilosis 20557.012 after 24 hrs; type: functional; conditions: Lodderomyces parapsilosis, 20557.012, 24 h; in short: as §2
Candida parapsilosis [10] = experiment: Antifungal activity against Candida parapsilosis 20385.079 after 24 hrs; type: functional; conditions: Lodderomyces parapsilosis, 20385.079, 24 h; in short: as §2
Candida parapsilosis [11] = experiment: Antifungal activity against Candida parapsilosis 20477.048 after 24 hrs; type: functional; conditions: Lodderomyces parapsilosis, 20477.048, 24 h; in short: as §2
Candida orthopsilosis = experiment: Antifungal activity against Candida orthopsilosis 20577.055 after 24 hrs; type: functional; conditions: Lodderomyces orthopsilosis, 20577.055, 24 h; in short: as §2
Nakaseomyces glabratus [12] = experiment: Fungistatic activity against Candida glabrata infected in neutropenic ICR Swiss mouse after 24 hrs; type: functional
In short: (§4)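 Female ICR Swiss mice, neutropenic via cyclophosphamide s.c. (150 mg/kg day −4, 100 mg/kg day −1 and day +2), infected by tail-vein injection of clinical isolates 2 h before therapy. Intraperitoneal dosing every 24 h for 4 days, 4–6 dose levels from 0.078 to 160 mg/kg, 3 mice per regimen. Kidney CFU counted at 96 h. Sigmoid dose-effect fit gives static dose and 1 log kill dose relative to burden at start of therapy.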

Candida albicans [13] = experiment: Antifungal activity against Candida albicans infected in ICR Swiss mouse assessed as log reduction in bacterial count […]; type: functional; in short: as §4
Nakaseomyces glabratus [14] = experiment: Antifungal activity against Candida glabrata 33616 after 24 hrs; type: functional; conditions: Nakaseomyces glabratus, 33616, 24 h; in short: as §2
Candida albicans [15] = experiment: Antifungal activity against Candida albicans infected in ICR Swiss mouse; type: functional; in short: as §4
Nakaseomyces glabratus [16] = experiment: Antifungal activity against Candida glabrata 34341 after 24 hrs; type: functional; conditions: Nakaseomyces glabratus, 34341, 24 h; in short: as §2
Candida parapsilosis [17] = experiment: Antifungal activity against Candida parapsilosis 20562.03 after 24 hrs; type: functional; conditions: Lodderomyces parapsilosis, 20562.03, 24 h; in short: as §2
Candida parapsilosis [18] = experiment: Antifungal activity against Candida parapsilosis 20450.096 after 24 hrs; type: functional; conditions: Lodderomyces parapsilosis, 20450.096, 24 h; in short: as §2
Candida parapsilosis [19] = experiment: Antifungal activity against Candida parapsilosis 20423.072 after 24 hrs; type: functional; conditions: Lodderomyces parapsilosis, 20423.072, 24 h; in short: as §2
Candida parapsilosis [20] = experiment: Antifungal activity against Candida parapsilosis 20423.078 after 24 hrs; type: functional; conditions: Lodderomyces parapsilosis, 20423.078, 24 h; in short: as §2
Nakaseomyces glabratus [21] = experiment: Antifungal activity against Candida glabrata 513 after 24 hrs; type: functional; conditions: Nakaseomyces glabratus, 513, 24 h; in short: as §3
Candida parapsilosis [22] = experiment: Antifungal activity against Candida parapsilosis infected in ICR Swiss mouse; type: functional; in short: as §4
Candida albicans [23] = experiment: Fungistatic activity against Candida albicans infected in neutropenic ICR Swiss mouse after 24 hrs; type: functional; in short: as §4
Candida parapsilosis [24] = experiment: Antifungal activity against Candida parapsilosis 20435.057 after 24 hrs; type: functional; conditions: Lodderomyces parapsilosis, 20435.057, 24 h; in short: as §2
Candida parapsilosis [25] = experiment: Fungistatic activity against Candida parapsilosis infected in neutropenic ICR Swiss mouse after 24 hrs; type: functional; in short: as §4
[26] = AUC (0 to 24 hrs) in Candida albicans infected neutropenic ICR Swiss mouse at 5 mg/kg, ip; type: ADME, organism-based; parameters: time < 24 hr, dose 5 mg/kg, route intraperitoneal; conditions: plasma; in short: as §1
Candida parapsilosis [27] = experiment: Antifungal activity against Candida parapsilosis 20477.078 after 24 hrs; type: functional; conditions: Lodderomyces parapsilosis, 20477.078, 24 h; in short: as §2
Candida parapsilosis [28] = experiment: Antifungal activity against Candida parapsilosis 20489.085 after 24 hrs; type: functional; conditions: Lodderomyces parapsilosis, 20489.085, 24 h; in short: as §3
Candida metapsilosis = experiment: Antifungal activity against Candida metapsilosis 20463.02 after 24 hrs; type: functional; conditions: Lodderomyces metapsilosis, 20463.02, 24 h; in short: as §2
Nakaseomyces glabratus [29] = experiment: Antifungal activity against Candida glabrata infected in ICR Swiss mouse; type: functional; in short: as §4
Candida albicans [30] = experiment: Antifungal activity against Candida albicans 98-17 after 24 hrs; type: functional; conditions: 98-17, 24 h; in short: as §2
Mus musculus = experiment: Protein binding in Candida albicans infected neutropenic ICR Swiss mouse at 80 mg/kg, ip; type: ADME, organism-based; parameters: dose 80 mg/kg, route intraperitoneal; conditions: in vivo
[31] = Cmax in Candida albicans infected neutropenic ICR Swiss mouse at 80 mg/kg, ip; type: ADME, organism-based; parameters: dose 80 mg/kg, route intraperitoneal; conditions: ICR Swiss, in vivo; in short: as §1
Candida albicans [32] = experiment: Antifungal activity against Candida albicans 98-210 after 24 hrs; type: functional; conditions: 98-210, 24 h; in short: as §3
Candida albicans [33] = experiment: Antifungal activity against Candida albicans 98-234 after 24 hrs; type: functional; conditions: 98-234, 24 h; in short: as §2
Nakaseomyces glabratus [34] = experiment: Antifungal activity against Candida glabrata 33609 after 24 hrs; type: functional; conditions: Nakaseomyces glabratus, 33609, 24 h; in short: as §3
Candida albicans [35] = experiment: Antifungal activity against Candida albicans K1 after 24 hrs; type: functional; conditions: K1, 24 h; in short: as §3
[36] = AUC (0 to 24 hrs) in Candida albicans infected neutropenic ICR Swiss mouse at 80 mg/kg, ip; type: ADME, organism-based; parameters: time < 24 hr, dose 80 mg/kg, route intraperitoneal; conditions: plasma; in short: as §1
Candida parapsilosis [37] = experiment: Antifungal activity against Candida parapsilosis infected in ICR Swiss mouse assessed log reduction in bacterial count […]; type: functional; in short: as §4
Nakaseomyces glabratus [38] = experiment: Antifungal activity against Candida glabrata infected in neutropenic ICR Swiss mouse assessed log reduction in bacterial count […]; type: functional; in short: as §4
Candida parapsilosis [39] = experiment: Antifungal activity against Candida parapsilosis 20519.069 after 24 hrs; type: functional; conditions: Lodderomyces parapsilosis, 20519.069, 24 h; in short: as §2
Candida albicans [40] = experiment: Antifungal activity against Candida albicans 580 after 24 hrs; type: functional; conditions: Candida albicans, 580, 24 h; in short: as §3
Nakaseomyces glabratus [41] = experiment: Antifungal activity against Candida glabrata 35315 after 24 hrs; type: functional; conditions: Nakaseomyces glabratus, 35315, 24 h; in short: as §2
[42] = Cmax in Candida albicans infected neutropenic ICR Swiss mouse at 20 mg/kg, ip; type: ADME, organism-based; parameters: dose 20 mg/kg, route intraperitoneal; conditions: ICR Swiss, in vivo; in short: as §1

## CC[C@H](C)C[C@H](C)CCCCCCCCC(=O)N[C@H]1C[C@@H](O)[C@@H](NCCN)NC(=O)[C@@H]2[C@@H](O)CCN2C(=O)[C@H]([C@H](O)CCN)NC(=O)[C@H]([C@H](O)[C@@H](O)c2ccc(O)cc2)NC(=O)[C@@H]2C[C@@H](O)CN2C(=O)[C@H]([C@@H](C)O)NC1=O [CASPOFUNGIN]
[1]
  AUC(0-t) at 24 h: 345 µg·h/mL
Candida albicans [2]
  MIC: 0.12 µg/mL (≈ 0.11 µM)
Candida parapsilosis [3]
  MIC: 0.06 µg/mL (≈ 0.0549 µM)
Nakaseomyces glabratus [4]
  MIC: 0.03 µg/mL (≈ 0.0274 µM)
[5]
  Cmax: 18000 ng/mL
Candida parapsilosis [6]
  MIC: 1 µg/mL (≈ 0.915 µM)
Nakaseomyces glabratus [7]
  MIC: 0.03 µg/mL (≈ 0.0274 µM)
Nakaseomyces glabratus [8]
  MIC: 0.03 µg/mL (≈ 0.0274 µM)
Candida parapsilosis [9]
  MIC: 0.12 µg/mL (≈ 0.11 µM)
Candida parapsilosis [10]
  MIC: 0.5 µg/mL (≈ 0.457 µM)
Candida parapsilosis [11]
  MIC: 4 µg/mL (≈ 3.66 µM)
Candida orthopsilosis
  MIC: 0.06 µg/mL (≈ 0.0549 µM)
Nakaseomyces glabratus [12]
  Activity: 0.33 mg/kg
Candida albicans [13]
  Activity: 2.91 mg/kg
Nakaseomyces glabratus [14]
  MIC: 0.25 µg/mL (≈ 0.229 µM)
Candida albicans [15]
  Emax: 4.1 log10 CFU/kidneys
Candida albicans [15]; Candida albicans
  ED50: 8 mg/kg
Nakaseomyces glabratus [16]
  MIC: 0.25 µg/mL (≈ 0.229 µM)
Candida parapsilosis [17]
  MIC: 0.25 µg/mL (≈ 0.229 µM)
Candida parapsilosis [18]
  MIC: 0.5 µg/mL (≈ 0.457 µM)
Candida parapsilosis [19]
  MIC: 0.12 µg/mL (≈ 0.11 µM)
Candida parapsilosis [20]
  MIC: 0.25 µg/mL (≈ 0.229 µM)
Nakaseomyces glabratus [21]
  MIC: 0.03 µg/mL (≈ 0.0274 µM)
Candida parapsilosis [22]
  Emax: 5.5 log10 CFU/kidneys
Candida parapsilosis [22]; Lodderomyces parapsilosis
  ED50: 10.4 mg/kg
Candida albicans [23]
  Activity: 0.72 mg/kg
Candida parapsilosis [24]
  MIC: 0.06 µg/mL (≈ 0.0549 µM)
Candida parapsilosis [25]
  Activity: 3.56 mg/kg
[26]
  AUC(0-t) at 24 h: 164 µg·h/mL
Candida parapsilosis [27]
  MIC: 0.5 µg/mL (≈ 0.457 µM)
Candida parapsilosis [28]
  MIC: 0.25 µg/mL (≈ 0.229 µM)
Candida metapsilosis
  MIC: 0.06 µg/mL (≈ 0.0549 µM)
Nakaseomyces glabratus [29]
  Emax: 7 log10 CFU/kidneys
Nakaseomyces glabratus [29]; Nakaseomyces glabratus
  ED50: 6.9 mg/kg
Candida albicans [30]
  MIC: 0.12 µg/mL (≈ 0.11 µM)
Mus musculus
  Activity: 97%
[31]
  Cmax: 58000 ng/mL
Candida albicans [32]
  MIC: 0.02 µg/mL (≈ 0.0183 µM)
Candida albicans [33]
  MIC: 0.03 µg/mL (≈ 0.0274 µM)
Nakaseomyces glabratus [34]
  MIC: 0.03 µg/mL (≈ 0.0274 µM)
Candida albicans [35]
  MIC: 0.03 µg/mL (≈ 0.0274 µM)
[36]
  AUC(0-t) at 24 h: 667 µg·h/mL
Candida parapsilosis [37]
  Activity: 9.84 mg/kg
Nakaseomyces glabratus [38]
  Activity: 1.16 mg/kg
Candida parapsilosis [39]
  MIC: 1 µg/mL (≈ 0.915 µM)
Candida albicans [40]
  MIC: 0.03 µg/mL (≈ 0.0274 µM)
Nakaseomyces glabratus [41]
  MIC: 0.12 µg/mL (≈ 0.11 µM)
[42]
  Cmax: 26000 ng/mL
